Among the data in ChEMBL document CHEMBL3259680, “Discovery and Biological Evaluation of Novel Dual EGFR/c-Met Inhibitors” (ACS Med Chem Lett, 2014) are IC50, inhibition and Activity values, retold here.

Activity calls are given as the source filed them. The calls are words filed in the database; no cut-off is given here. Some results are limits rather than exact numbers.

One may read the IC50 as the point on the concentration scale where inhibition reaches its midpoint.

For assay [1], the target named is T1, Epidermal growth factor receptor (Homo sapiens, UniProt P00533). As to the kind of experiment: Inhibition of recombinant EGFR (unknown origin) using poly-GT peptide as substrate by Transcreener assay.
In assay [2] the target is Epidermal growth factor receptor (Homo sapiens, UniProt P00533, L858R). Put plainly: Inhibition of recombinant EGFR L858R mutant (unknown origin) using poly-GT peptide as substrate after 1 hr by Transcreener assay. The class given is protein assay.
Assay [3] deals with T2, Hepatocyte growth factor receptor (Homo sapiens, UniProt P08581). Put plainly: Inhibition of recombinant c-MET (unknown origin) using poly-AEKY peptide as substrate after 60 mins by ADPGlo assay. In general terms: In ADP-Glo the light output rises with the ADP produced.
Assay [4] concerns the target Insulin receptor (Homo sapiens, UniProt P06213). As to the kind of experiment: Inhibition of recombinant INSR (unknown origin) using fluorescent dye-labelled KKSRGDYMTMQIG peptide peptide as substrate after 1 hr by IMAP assay.
Assay [5] in a line: Cytotoxicity against human HCC827 cells after 48 hrs by MTT assay. Format: functional, cell-based. Particulars: HCC827, 48 h.
Assay [6] concerns NCI-H1975. Put plainly: Cytotoxicity against human NCI-H1975 cells after 48 hrs by MTT assay. Format: functional, cell-based. Particulars: NCI-H1975, 48 h.
In assay [7] the test system is NCI-H1993. As to the kind of experiment: Cytotoxicity against human NCI-H1993 cells after 48 hrs by MTT assay. The class given is functional, cell-based. Particulars: NCI-H1993, 48 h. (Tetrazolium assays rely on reduction of a dye to a coloured formazan, in cell work by metabolically active cells.)
A short description of assay [8]: Cytotoxicity against mouse NIH/3T3 cells after 48 hrs by MTT assay. Format: cell-based. Particulars: NIH3T3, 48 h.
The target of assay [9] is T2, Hepatocyte growth factor receptor. As to the kind of experiment: Inhibition of recombinant c-MET (unknown origin) using poly-AEKY peptide as substrate by ADPGlo assay. Conditions: TDE = time-dependent effect.
Assay [10] has as its system A549. Put plainly: Cytotoxicity against human A549 cells after 48 hrs by MTT assay. Conditions: A549, 48 h. Format: functional, cell-based.
For assay [11], the target named is T2, Hepatocyte growth factor receptor. As to the kind of experiment: Inhibition of c-MET (unknown origin) phosphorylation by cell-based Western blot analysis. For orientation: Immunoblotting shows a protein as a band on a membrane.
Assay [12] concerns the target T1, Epidermal growth factor receptor. As to the kind of experiment: Inhibition of EGFR (unknown origin) phosphorylation by cell-based Western blot analysis.
In assay [13] the test system is DU-145. Put plainly: Antiinvasive activity in human DU145 cells assessed as inhibition of HGF-induced cell motility preincubated for 1 hr before HGF treatment measured after 24 hrs by cell scattering assay. The class given is functional, cell-based.
In assay [14] the test system is NCI-H1993. Put plainly: Induction of apoptosis in human NCI-H1993 cells at 1 uM after 24 hrs using propidium iodide by flow cytometry. The class given is functional, cell-based. In short, it runs like this:
(§1)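 Apoptosis read by flow cytometry; means ± SD of at least 3 independent experiments; unpaired 2-tailed Student's t test against DMSO-treated cells, p < 0.05.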

Assay [15] relates to HCC827. Put plainly: Induction of apoptosis in human HCC827 cells at 1 uM after 24 hrs using propidium iodide by flow cytometry. The class given is functional, cell-based. In short, it runs like this:
as §1

With `COc1cc2c(Oc3ccc(NS(=O)(=O)c4cccc(-c5ccco5)c4)cc3F)ccnc2cc1OCCCN1CCN(C)CC1`, the IC50 is 1910 nM in assay [1]; 1900 nM in assay [2]; 2710 nM in assay [3]; more than 12500 nM in assay [4]; 3110 nM in assay [5]; 1620 nM in assay [6]. Moreover, the IC50 in assay [7] is more than 10000 nM; in assay [8], 3200 nM. Moreover, the inhibition entry in assay [9] is “tde”.

Turning to `COc1cc2c(Oc3ccc(NS(=O)(=O)c4cccc(-c5ccoc5)c4)cc3F)ccnc2cc1OCCCN1CCOCC1`, the IC50 in assay [1] is 3860 nM; in assay [2] it was 2900 nM; in assay [3], 978 nM; in assay [4] it was more than 12500 nM; in [10] it was 8210 nM; in assay [5], 4170 nM. The IC50 in assay [6] was 8930 nM; in assay [7] it was 4460 nM. Also, the inhibition entry in assay [9] was “tde”.

Turning to `COc1cc2c(Oc3ccc(NC(=O)c4c(C)n(C)n(-c5ccccc5)c4=O)cc3F)ccnc2cc1OCCCN1CCN(C)CC1`, the IC50 was 7670 nM in assay [1]; more than 16000 nM in assay [2]; 5 nM in assay [3]; 39 nM in assay [4]; 1240 nM in [10]; 2580 nM in assay [5]. For the same compound, the IC50 in [6] stood at 1060 nM; in [7] it was 2 nM; in assay [8], 66 nM. Moreover, the inhibition entry in [9] is “tde”. The inhibition result in [11] is “Active”. Moreover, in [12], the inhibition result is “inactive”.

On to `COc1cc2c(Oc3ccc(NS(=O)(=O)c4ccc(-c5ccsc5)cc4)cc3F)ccnc2cc1OCCCN1CCN(C)CC1`, for which the IC50 in assay [1] was 1200 nM; in assay [2], 1850 nM; in [3] it was 2690 nM; in assay [4], more than 12500 nM; in assay [10], 6780 nM; in assay [5], 4610 nM. In addition, the IC50 in assay [6] was found to be 7710 nM; in assay [7], 5040 nM. In addition, the inhibition entry in [9] was “tde”.

For the compound `COc1cc2c(Oc3ccc(NS(=O)(=O)c4cccc(-c5ccoc5)c4)cc3F)ccnc2cc1OCCCN1CCN(C)CC1`, the IC50 amounted to 168 nM in [1]; 283 nM in [2]; 1050 nM in assay [3]; 5230 nM in assay [4]; 3650 nM in [10]; 2500 nM in [5]. In addition, the IC50 in assay [6] was 2960 nM; in [7] it was 2690 nM; in assay [8], 1760 nM. In assay [9], the inhibition entry was “tde”. Also, the inhibition result in assay [11] was “Active”. For the same compound, in assay [12], the inhibition entry is “inactive”.

Take `COc1cc2c(Oc3ccc(NS(=O)(=O)c4cccc(-c5cccs5)c4)cc3F)ccnc2cc1OCCCN1CCN(C)CC1`: the 50% inhibitory concentration (IC50) in [1] was 1050 nM; in assay [2], 1160 nM; in [3], 2710 nM; in [4], more than 12500 nM; in assay [10] it was 3920 nM; in assay [5] it was 5030 nM. For the same compound, the IC50 is 4520 nM in [6] and 4030 nM in [7]. In addition, the inhibition entry in [9] was “tde”.

In the case of `COc1cc2c(Oc3ccc(NS(=O)(=O)c4cccc(-c5cnn(C)c5)c4)cc3F)ccnc2cc1OCCCN1CCN(C)CC1`, the IC50 in assay [1] was 84 nM; in assay [2], 369 nM; in assay [3], 564 nM; in assay [4], 7870 nM; in assay [10] it was 8850 nM; in assay [5] it was 2830 nM. The values for the IC50 in assay [6], in assay [7] and in [8] were 6120 nM, 6240 nM and 2480 nM, respectively. Moreover, the inhibition result in assay [9] was “tde”. For the same compound, in assay [11], the inhibition entry is “Active”. In addition, the inhibition entry in assay [12] was “inactive”.

In the case of `COc1cc2c(Oc3ccc(NS(=O)(=O)c4cccc(-c5cnn(C)c5)c4)cc3F)ccnc2cc1OCCCN1CCOCC1`, the IC50 in [1] is 1370 nM; in [2], 1970 nM; in [3], 1720 nM; in assay [4], more than 12500 nM; in [10], 6440 nM; in assay [5], 5010 nM. The values for the IC50 in [6] and in assay [7] were 6900 nM and 5230 nM, respectively. The inhibition entry in [9] was “tde”.

As for `CCOc1ccn(-c2ccc(F)cc2)c(=O)c1C(=O)Nc1ccc(Oc2ccnc(N)c2Cl)c(F)c1` [BMS-777607], the IC50 in [3] turned out to be 7 nM; in [7], 1110 nM; in assay [13] it was 200 nM.

For `C[C@@H](Oc1cc(-c2cnn(C3CCNCC3)c2)cnc1N)c1c(Cl)ccc(F)c1Cl` [CRIZOTINIB], the IC50 in assay [7] came out at 61 nM; in [8], 364 nM. Besides, in [14], the outcome was inactive.

In the case of `CN(C)C/C=C/C(=O)Nc1cc2c(Nc3ccc(F)c(Cl)c3)ncnc2cc1O[C@H]1CCOC1` [AFATINIB], the IC50 in [7] was more than 12500 nM; in [8], 3600 nM. In addition, in assay [15], the outcome was Active. Further, the outcome in assay [14] was inactive.

As for `COc1cc2c(Oc3ccc(NS(=O)(=O)c4cc(-c5ccsc5)ccc4F)cc3F)ccnc2cc1OCCCN1CCN(C)CC1`, the IC50 was found to be 572 nM in assay [1]; 578 nM in assay [2]; 1660 nM in assay [3]; 11800 nM in [4]; 4360 nM in [10]; 2820 nM in assay [5]. Moreover, the figures for the IC50 in [6] and in assay [7] were 4100 nM and 4000 nM, respectively. In addition, in [9], the inhibition result is “tde”.

Turning to `C#Cc1cccc(Nc2ncnc3cc(OCCOC)c(OCCOC)cc23)c1`, in assay [15], the result was Active. Moreover, the outcome in [14] was inactive.

Turning to `COc1cc2c(Oc3ccc(NC(=O)c4c(C)n(C)n(-c5ccccc5)c4=O)cc3F)ccnc2cc1OCCCN1CCOCC1`, the IC50 in assay [1] is more than 16000 nM; in [2], more than 16000 nM; in [3] it was 7 nM; in assay [4], 170 nM; in assay [10] it was 1190 nM; in assay [5] it was 2510 nM. Besides, the IC50 in assay [6] turned out to be 1460 nM; in assay [7], 5 nM; in assay [8], 74 nM. Also, in assay [11], the inhibition entry is “Active”. The inhibition result in assay [12] was “inactive”.

Turning to `COc1cc2c(Oc3ccc(NS(=O)(=O)c4ccc(-c5cnn(C)c5)cc4)cc3F)ccnc2cc1OCCCN1CCN(C)CC1`, the concentration for half-maximal inhibition (IC50) in assay [1] was 4350 nM; in assay [2], 7540 nM; in assay [3] it was 1230 nM; in [4] it was more than 12500 nM; in assay [10] it was more than 10000 nM; in [5], 5900 nM. Further, the IC50 in assay [6] is more than 10000 nM; in [7], 4330 nM. Further, the inhibition entry in assay [9] is “tde”.
